Laboratory results taken from ChEMBL document CHEMBL4689842, “EUbOPEN Chemogenomics Library wave 1” (2021).

Test system: Fibroblast
Assay: Multiplex assay against human fibroblast
Type: toxicity, cell-based
In short: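 Per cents of healthy-nucleus cells form the tubulin, mitochondrial-mass and membrane-permeability phenotype values. Live cells were stained at seeding with Hoechst33342, BioTracker Green Microtubule Cytoskeleton Dye, MitoTracker Red and Annexin V Alexa Fluor 680. After compound addition they were imaged on a CQ1 microscope at 37°C and 5% CO2, and CellPathfinder machine-learning gating split them into Hoechst high-intensity objects or normal cells, normal cells into healthy, pyknosed or fragmented nuclei, and pyknosed cells into mitotic or apoptotic.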

[1] = 12 h, 1 µM, compound concentration 1 uM, replicate 1
[2] = 12 h, 1 µM, compound concentration 1 uM, replicate 2
[3] = 12 h, 10 µM, compound concentration 10 uM, replicate 1
[4] = 12 h, 10 µM, compound concentration 10 uM, replicate 2
[5] = 24 h, 1 µM, compound concentration 1 uM, replicate 1
[6] = 24 h, 1 µM, compound concentration 1 uM, replicate 2
[7] = 24 h, 10 µM, compound concentration 10 uM, replicate 1
[8] = 24 h, 10 µM, compound concentration 10 uM, replicate 2
[9] = 48 h, 1 µM, compound concentration 1 uM, replicate 1
[10] = 48 h, 1 µM, compound concentration 1 uM, replicate 2
[11] = 48 h, 10 µM, compound concentration 10 uM, replicate 1
[12] = 48 h, 10 µM, compound concentration 10 uM, replicate 2

## CCOC(=O)c1c(C)[nH]c2ccc3c(c12)CN1CCc2cc(OC)ccc2C1O3 (stereo unspecified)
[1]
  Population Apoptotic (%): 69%
  Population Fragmented Nuclei (%): 21%
  Population Healthy Nuclei (%): 51%
  Population Hoechst High Intensity Objects (%): 8%
  Population Membrane Permeable-Phenotype (%): 8%
  Population Mitochondria Different-Phenotype (%): 23%
  Population Mitotic Cells (%): 30%
  Population Normal (%): 91%
  Population Pyknosed Nuclei (%): 26%
  Population Tubulin-Different-Phenotype (%): 43%
  Total Cell Count: 150
[2]
  Population Apoptotic (%): 9%
  Population Fragmented Nuclei (%): 9%
  Population Healthy Nuclei (%): 76%
  Population Hoechst High Intensity Objects (%): 9%
  Population Membrane Permeable-Phenotype (%): 3%
  Population Mitochondria Different-Phenotype (%): 70%
  Population Mitotic Cells (%): 90%
  Population Normal (%): 90%
  Population Pyknosed Nuclei (%): 14%
  Population Tubulin-Different-Phenotype (%): 62%
  Total Cell Count: 65
[3]
  Population Apoptotic (%): 82%
  Population Fragmented Nuclei (%): 18%
  Population Healthy Nuclei (%): 38%
  Population Hoechst High Intensity Objects (%): 7%
  Population Membrane Permeable-Phenotype (%): 12%
  Population Mitochondria Different-Phenotype (%): 74%
  Population Mitotic Cells (%): 17%
  Population Normal (%): 92%
  Population Pyknosed Nuclei (%): 43%
  Population Tubulin-Different-Phenotype (%): 80%
  Total Cell Count: 88
[4]
  Population Apoptotic (%): 80%
  Population Fragmented Nuclei (%): 2%
  Population Healthy Nuclei (%): 75%
  Population Hoechst High Intensity Objects (%): 11%
  Population Membrane Permeable-Phenotype (%): 70%
  Population Mitochondria Different-Phenotype (%): 100%
  Population Mitotic Cells (%): 20%
  Population Normal (%): 88%
  Population Pyknosed Nuclei (%): 22%
  Population Tubulin-Different-Phenotype (%): 100%
  Total Cell Count: 84
[5]
  Population Apoptotic (%): 62%
  Population Fragmented Nuclei (%): 29%
  Population Healthy Nuclei (%): 58%
  Population Hoechst High Intensity Objects (%): 13%
  Population Membrane Permeable-Phenotype (%): 13%
  Population Mitochondria Different-Phenotype (%): 13%
  Population Mitotic Cells (%): 37%
  Population Normal (%): 86%
  Population Pyknosed Nuclei (%): 12%
  Population Tubulin-Different-Phenotype (%): 48%
  Total Cell Count: 152
[6]
  Population Apoptotic (%): 8%
  Population Fragmented Nuclei (%): 9%
  Population Healthy Nuclei (%): 75%
  Population Hoechst High Intensity Objects (%): 5%
  Population Membrane Permeable-Phenotype (%): 1%
  Population Mitochondria Different-Phenotype (%): 58%
  Population Mitotic Cells (%): 91%
  Population Normal (%): 94%
  Population Pyknosed Nuclei (%): 14%
  Population Tubulin-Different-Phenotype (%): 35%
  Total Cell Count: 65
[7]
  Population Apoptotic (%): 70%
  Population Fragmented Nuclei (%): 27%
  Population Healthy Nuclei (%): 46%
  Population Hoechst High Intensity Objects (%): 20%
  Population Membrane Permeable-Phenotype (%): 13%
  Population Mitochondria Different-Phenotype (%): 70%
  Population Mitotic Cells (%): 30%
  Population Normal (%): 79%
  Population Pyknosed Nuclei (%): 25%
  Population Tubulin-Different-Phenotype (%): 86%
  Total Cell Count: 99
[8]
  Population Apoptotic (%): 89%
  Population Fragmented Nuclei (%): 6%
  Population Healthy Nuclei (%): 52%
  Population Hoechst High Intensity Objects (%): 11%
  Population Membrane Permeable-Phenotype (%): 83%
  Population Mitochondria Different-Phenotype (%): 100%
  Population Mitotic Cells (%): 10%
  Population Normal (%): 88%
  Population Pyknosed Nuclei (%): 41%
  Population Tubulin-Different-Phenotype (%): 100%
  Total Cell Count: 87
[9]
  Population Apoptotic (%): 64%
  Population Fragmented Nuclei (%): 32%
  Population Healthy Nuclei (%): 54%
  Population Hoechst High Intensity Objects (%): 14%
  Population Membrane Permeable-Phenotype (%): 9%
  Population Mitochondria Different-Phenotype (%): 9%
  Population Mitotic Cells (%): 35%
  Population Normal (%): 85%
  Population Pyknosed Nuclei (%): 12%
  Population Tubulin-Different-Phenotype (%): 47%
  Total Cell Count: 155
[10]
  Population Apoptotic (%): 100%
  Population Fragmented Nuclei (%): 33%
  Population Healthy Nuclei (%): 66%
  Population Hoechst High Intensity Objects (%): 11%
  Population Membrane Permeable-Phenotype (%): 6%
  Population Mitochondria Different-Phenotype (%): 3%
  Population Mitotic Cells (%): 0%
  Population Normal (%): 88%
  Population Pyknosed Nuclei (%): 0%
  Total Cell Count: 185
[11]
  Population Apoptotic (%): 90%
  Population Fragmented Nuclei (%): 36%
  Population Healthy Nuclei (%): 50%
  Population Hoechst High Intensity Objects (%): 28%
  Population Membrane Permeable-Phenotype (%): 10%
  Population Mitochondria Different-Phenotype (%): 82%
  Population Mitotic Cells (%): 10%
  Population Normal (%): 71%
  Population Pyknosed Nuclei (%): 12%
  Population Tubulin-Different-Phenotype (%): 84%
  Total Cell Count: 108
[12]
  Population Apoptotic (%): 66%
  Population Fragmented Nuclei (%): 46%
  Population Healthy Nuclei (%): 51%
  Population Hoechst High Intensity Objects (%): 25%
  Population Membrane Permeable-Phenotype (%): 0%
  Population Mitochondria Different-Phenotype (%): 74%
  Population Mitotic Cells (%): 33%
  Population Normal (%): 74%
  Population Pyknosed Nuclei (%): 1%
  Population Tubulin-Different-Phenotype (%): 89%
  Total Cell Count: 223
